Square brackets hold non-standard residues; d marks the D form. Peptide text beside a SMILES is read from it. ξ: configuration not given here. ξTle = CC(C)(C)C(N)C(=O)O
Assays:
Assay type in all cases: ADME
[1] = biological target: DPP4 (dipeptidyl peptidase 4) (Sus scrofa, UniProt P22411); assay: Stability of the compound assessed as porcine DPP4-mediated compound degradation measured intact level at 0.1 mM measured at 30 mins by reverse-phase HPLC/MS analysis; conditions: pig, read-out: Stability
Sequence of DPP4 (dipeptidyl peptidase 4) (P22411 whole entry): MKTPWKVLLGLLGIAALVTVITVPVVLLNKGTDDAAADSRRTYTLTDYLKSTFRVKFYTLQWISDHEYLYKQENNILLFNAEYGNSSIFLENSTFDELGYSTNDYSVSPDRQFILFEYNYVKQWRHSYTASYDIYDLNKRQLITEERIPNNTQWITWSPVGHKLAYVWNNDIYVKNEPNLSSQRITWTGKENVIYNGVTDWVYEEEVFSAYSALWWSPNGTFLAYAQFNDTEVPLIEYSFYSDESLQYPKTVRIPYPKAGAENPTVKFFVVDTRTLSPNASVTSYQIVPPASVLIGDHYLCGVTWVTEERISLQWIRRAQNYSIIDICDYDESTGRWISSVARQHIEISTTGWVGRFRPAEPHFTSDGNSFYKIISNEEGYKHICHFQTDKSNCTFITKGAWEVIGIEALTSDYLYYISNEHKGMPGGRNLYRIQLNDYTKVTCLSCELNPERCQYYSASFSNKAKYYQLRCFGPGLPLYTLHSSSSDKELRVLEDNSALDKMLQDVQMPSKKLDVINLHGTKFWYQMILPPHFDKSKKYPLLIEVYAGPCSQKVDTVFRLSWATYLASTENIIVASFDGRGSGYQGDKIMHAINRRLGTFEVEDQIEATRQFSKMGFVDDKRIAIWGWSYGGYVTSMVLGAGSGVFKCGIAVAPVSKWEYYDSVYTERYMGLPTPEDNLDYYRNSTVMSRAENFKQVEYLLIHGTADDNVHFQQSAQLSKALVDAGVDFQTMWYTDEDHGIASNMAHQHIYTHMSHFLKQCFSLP
How it was run: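 Synthetic hexapeptides (0.1 mM) incubated at 37 °C with 10 mU/mL DPP IV purified from porcine kidney in 50 mM HEPES, 0.14 M NaCl, pH 8.0; intact peptide by HPLC-MS, expressed as percent of time-zero value.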

Trypsin [2] = biological target: T1, Trypsin (Sus scrofa, UniProt P00761); assay: Stability of the compound assessed as half life of porcine pancreatic trypsin-mediated compound degradation at 0.1 mM by reverse-phase HPLC/MS analysis; conditions: pig
T1 sequence (P00761 whole entry): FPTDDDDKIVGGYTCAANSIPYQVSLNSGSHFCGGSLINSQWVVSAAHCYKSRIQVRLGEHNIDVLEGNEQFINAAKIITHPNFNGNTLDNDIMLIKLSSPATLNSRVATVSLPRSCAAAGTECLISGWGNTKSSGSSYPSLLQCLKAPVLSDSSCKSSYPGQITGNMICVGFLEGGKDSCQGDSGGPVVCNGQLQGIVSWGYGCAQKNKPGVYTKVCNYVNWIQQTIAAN

[3] = biological target: alpha-lytic protease (alpha-LP) (Lysobacter enzymogenes, UniProt P00778); assay: Stability of the compound assessed as half life of Lysobacter enzymogenes alpha-LP-mediated compound degradation at 0.1 mM by reverse-phase HPLC/MS analysis
Sequence of alpha-lytic protease (alpha-LP) (P00778 whole entry): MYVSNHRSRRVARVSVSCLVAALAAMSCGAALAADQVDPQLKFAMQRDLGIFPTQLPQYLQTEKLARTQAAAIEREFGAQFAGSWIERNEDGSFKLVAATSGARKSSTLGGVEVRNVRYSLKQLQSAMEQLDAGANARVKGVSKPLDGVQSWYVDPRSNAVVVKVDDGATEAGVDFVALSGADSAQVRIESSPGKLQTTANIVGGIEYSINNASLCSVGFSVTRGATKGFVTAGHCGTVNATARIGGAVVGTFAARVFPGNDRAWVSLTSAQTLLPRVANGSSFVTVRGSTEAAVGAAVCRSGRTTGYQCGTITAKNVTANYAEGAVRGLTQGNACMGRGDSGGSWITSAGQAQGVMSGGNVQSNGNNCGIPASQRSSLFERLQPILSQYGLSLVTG

Dipeptidyl peptidase 4 = Dipeptidyl peptidase 4 (Homo sapiens, UniProt P27487); assay: Stability of the compound assessed as recombinant human DPP4-mediated compound degradation at 0.1 mM measured after 24 hrs by reverse-phase HPLC/MS analysis; conditions: 100 µM
Sequence of Dipeptidyl peptidase 4 (P27487 whole entry): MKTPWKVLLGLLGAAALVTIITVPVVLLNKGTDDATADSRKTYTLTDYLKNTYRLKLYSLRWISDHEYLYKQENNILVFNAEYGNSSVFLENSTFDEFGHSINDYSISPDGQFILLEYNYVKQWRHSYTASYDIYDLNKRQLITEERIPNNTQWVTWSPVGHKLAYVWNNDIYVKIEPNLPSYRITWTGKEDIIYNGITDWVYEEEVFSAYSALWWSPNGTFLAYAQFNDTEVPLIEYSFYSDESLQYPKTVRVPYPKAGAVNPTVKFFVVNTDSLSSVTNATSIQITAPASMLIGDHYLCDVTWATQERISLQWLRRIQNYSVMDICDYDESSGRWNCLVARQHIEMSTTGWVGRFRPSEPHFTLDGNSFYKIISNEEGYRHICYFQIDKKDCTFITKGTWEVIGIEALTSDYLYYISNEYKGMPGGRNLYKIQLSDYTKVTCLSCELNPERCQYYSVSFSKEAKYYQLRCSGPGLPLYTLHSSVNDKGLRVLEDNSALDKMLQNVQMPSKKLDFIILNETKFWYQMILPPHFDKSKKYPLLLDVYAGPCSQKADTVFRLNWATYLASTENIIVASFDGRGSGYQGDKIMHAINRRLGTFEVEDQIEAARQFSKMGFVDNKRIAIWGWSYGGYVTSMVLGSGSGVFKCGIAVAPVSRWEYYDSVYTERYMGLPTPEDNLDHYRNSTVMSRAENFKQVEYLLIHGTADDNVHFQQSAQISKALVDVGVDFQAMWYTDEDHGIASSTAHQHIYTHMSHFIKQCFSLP
How it was run: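 GLP-1 peptides (0.1 mM) incubated at 37 °C with recombinant human DPP IV in 50 mM HEPES, 0.14 M NaCl, pH 8.0, up to 24 h; acid-quenched samples analysed by RP-HPLC-MS for intact peptide.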

Trypsin [4] = biological target: T1, Trypsin; assay: Stability of the compound assessed as porcine pancreatic trypsin-mediated compound degradation at 0.1 mM after 8 hrs by reverse-phase HPLC/MS analysis; conditions: pig, isolated protein, 100 µM

CC[C@H](C)[C@H](NC(=O)[C@@H]1CCCN1C(=O)[C@H](C)N)C(=O)N[C@@H](CO)C(=O)N[C@@H](Cc1c[nH]c2ccccc12)C(=O)N[C@@H](CO)C(=O)O (H-APISWS-OH)
remaining at 0.5 h, 100 µM [1]: < 70%

CC(C)C[C@H](NC(=O)[C@@H](N)CC(C)C)C(=O)N1CCC[C@H]1C(=O)N[C@@H](CCCNC(=N)N)C(=O)N[C@H](C(=O)N[C@@H](C)C(=O)N[C@@H](CC(N)=O)C(=O)NCC(=O)N[C@@H](CO)C(=O)N[C@@H](CO)C(=O)N[C@@H](Cc1ccccc1)C(=O)N[C@H](C(=O)N[C@H](C(=O)N[C@H](C(=O)O)C(C)C)[C@@H](C)O)C(C)C)C(C)C (H-LLPRVANGSSFVTV-OH)
half-life at 100 µM (Trypsin [2]): 24 min
half-life at 100 µM [3]: 24 min

CC(C)C[C@H](NC(=O)[C@@H]1CCCN1C(=O)[C@H](C)N)C(=O)N[C@@H](CO)C(=O)N[C@@H](Cc1c[nH]c2ccccc12)C(=O)N[C@@H](CO)C(=O)O (H-APLSWS-OH)
remaining at 0.5 h, 100 µM [1]: < 70%

CC[C@H](C)[C@H](NC(=O)[C@H](Cc1ccccc1)NC(=O)[C@H](CCC(=O)O)NC(=O)[C@H](CCCCN)NC(=O)[C@H](C)NC(=O)[C@H](C)NC(=O)[C@H](CCC(N)=O)NC(=O)CNC(=O)[C@H](CCC(=O)O)NC(=O)[C@H](CC(C)C)NC(=O)[C@H](Cc1ccc(O)cc1)NC(=O)[C@H](CO)NC(=O)[C@H](CO)NC(=O)[C@@H](NC(=O)[C@H](CC(=O)O)NC(=O)[C@H](CO)NC(=O)[C@@H](NC(=O)[C@H](Cc1ccccc1)NC(=O)[C@@H](NC(=O)CNC(=O)C(NC(=O)[C@H](C)NC(=O)[C@@H](N)Cc1cnc[nH]1)C(C)(C)C)[C@@H](C)O)[C@@H](C)O)C(C)C)C(=O)N[C@@H](C)C(=O)N[C@@H](Cc1c[nH]c2ccccc12)C(=O)N[C@@H](CC(C)C)C(=O)N[C@H](C(=O)N[C@@H](CCCCN)C(=O)NCC(=O)N[C@@H](CCCN=C(N)N)C(N)=O)C(C)C (stereo partly specified)
Stability (Dipeptidyl peptidase 4): Stable

CC(C)C[C@H](NC(=O)[C@@H](N)CC(C)C)C(=O)N1CCC[C@H]1C(=O)N[C@@H](CCCNC(=N)N)C(=O)NC(C(=O)N[C@@H](C)C(=O)N[C@@H](CC(N)=O)C(=O)NCC(=O)N[C@@H](CO)C(=O)N[C@@H](CO)C(=O)N[C@@H](Cc1ccccc1)C(=O)N[C@H](C(=O)N[C@H](C(=O)N[C@H](C(=O)O)C(C)C)[C@@H](C)O)C(C)C)C(C)(C)C (stereo partly specified) (H-LLPR[ξTle]ANGSSFVTV-OH)
Stability (Trypsin [4]): Stable

— ChEMBL document CHEMBL3085773, “A general method for making peptide therapeutics resistant to serine protease degradation: application to dipeptidyl peptidase IV substrates” (J Med Chem, 2013)
